Screening results (PubChem BioAssay)
Most compounds without a hit are left out; they make up all but 3.5% or so of the library.
RGS4 inh: human RGS4 inhibition; P49798; 310,000 compounds, 0.45% hits; HEK293 M3R/RGS4 inducible, Fluo-4 calcium flux; stronger effect = higher value; triggered by carbachol at its EC20; B-score at 10 µM;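 active = B-score, a plate-corrected calcium signal, over three deviations above library mean, with baseline fluorescence within five deviations of library mean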;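 note: RGS4 expression induced by doxycycline in cells with stable M3 receptor; B-score is computed from the integrated fluorescence ratio over baseline after carbachol; higher B-score means a larger calcium signal and so more RGS4 inhibition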
Target sequence (P49798 whole entry, looked up): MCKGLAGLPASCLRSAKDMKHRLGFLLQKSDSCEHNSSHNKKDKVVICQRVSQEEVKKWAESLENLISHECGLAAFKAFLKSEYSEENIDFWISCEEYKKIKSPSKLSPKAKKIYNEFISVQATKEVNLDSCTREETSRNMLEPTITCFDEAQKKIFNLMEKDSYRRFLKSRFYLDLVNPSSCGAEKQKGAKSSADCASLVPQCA
MrgX1 allo act: allosterically activates human MrgX1 receptor signaling | MrgX1-HEK293, Fluo-4 calcium flux, FDSS; stronger effect = higher value | Q96LB2 | B-score at 10 µM | 310,000 compounds, 0.63% hits;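 active = plate-corrected calcium response at least 3 library SD above typical, normal starting fluorescence, not activating the receptor alone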;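 note: compound read alongside a low EC10 to EC30 dose of BAM8-22 agonist; peak minus trough fluorescence over baseline measured at the second addition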
Target sequence (Q96LB2 whole entry, looked up): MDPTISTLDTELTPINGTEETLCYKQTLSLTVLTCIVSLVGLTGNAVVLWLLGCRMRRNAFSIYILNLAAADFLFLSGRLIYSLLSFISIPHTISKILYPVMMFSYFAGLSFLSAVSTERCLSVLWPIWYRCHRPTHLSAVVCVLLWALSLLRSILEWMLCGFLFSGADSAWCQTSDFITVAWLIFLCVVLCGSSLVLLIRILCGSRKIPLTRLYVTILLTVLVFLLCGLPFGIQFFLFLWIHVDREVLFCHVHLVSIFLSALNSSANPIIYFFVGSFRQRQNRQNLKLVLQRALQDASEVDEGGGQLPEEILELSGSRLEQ
MrgX1 agonist: human MrgX1 receptor agonism, primary screen; Q96LB2; MrgX1-HEK293 cells, Fluo-4 calcium fluorescence, agonist mode; stronger effect = higher value; B-score at 10 µM; 310,000 compounds, 0.44% hits; AID 588627;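 active = calcium response B-score plate-corrected fluorescence ratio at least 3 library SD, with starting fluorescence B-score inside 5 SD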
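System – MrgX1-expressing HEK293 cells · Incubation – cells plated overnight, dye loaded 0.5 h 37 °C, 0.5 h room temperature · Technique – kinetic Fluo-4 NW fluorescence of intracellular calcium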
RGS4 pot: potentiators or activators of RGS4 | HEK293 M3R/inducible RGS4, carbachol calcium flux Fluo4; stronger effect = lower value | AID 463111 | 310,000 compounds, 0.92% hits | B-score at 10 µM;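 active = B-score of the integrated calcium signal more than 4 SD below the library mean, with starting fluorescence not abnormally high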;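 note: negative B-score means reduced calcium response which marks RGS4 activation or potentiation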
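Reagent: ECmax carbachol challenge; Test system: M3R-expressing HEK293 line, RGS4 induced by doxycycline; Schedule: overnight RGS4 induction, 30 min dye load 37 °C, 20 min compound RT; Detection: calcium dye Fluo4 fluorescence; Read-out: Agonist-evoked peak-minus-minimum fluorescence over baseline, integrated ratio, B score.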
MrgX1 antagonist: blocks BAM8-22 activation of human MrgX1 receptor; Q96LB2; AID 588676; MRGX1-HEK293 calcium flux, Fluo-4, BAM8-22 antagonism; stronger effect = lower value; 310,000 compounds, 1.3% hits; B-score at 10 µM;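 active = calcium-response B-score plate-corrected more than 3 library SD below zero, starting fluorescence within 5 deviations, no agonist response on first addition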;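 note: peak minus trough fluorescence over baseline after final BAM8-22 challenge near maximal dose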
MrgX1 allo conf: confirmation of human MrgX1 receptor positive allosteric modulators; shares compounds with MrgX1 allo act; MrgX1-HEK293, Fluo-4 calcium fluorescence, FDSS; activation (ratio percentage), % at 10 µM; 1,200 compounds, 13% hits;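 active = ratio at least 3 SD above the weak peptide control, stable starting fluorescence, no direct agonism earlier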;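 note: compound followed by low BAM8-22 agonist challenge near EC20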
HEK293 Ca flux: MrgX1 antagonist counter-screen hit in parental HEK293 cells | shares compounds with MrgX1 antagonist | Fluo-4 calcium fluorescence, FDSS | fluorescence ratio F(max-min)/F0 at 10 µM | 4,000 compounds, 2% hits | AID 624111;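 active = duplicate-averaged calcium fluorescence ratio at least three times the standard deviation of buffer wells, a nonspecific response in parental cells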
HEK293 Ca counter: activity in parental HEK293 cells without MrgX1; shares compounds with MrgX1 antagonist; parental HEK293 calcium flux, Fluo-4 fluorescence ratio; stronger effect = higher value; fluorescence ratio F(max-min)/F0 at 10 µM; 4,000 compounds, 0.4% hits; AID 624114;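 active = calcium fluorescence ratio, averaged over duplicates, at least 3 SD of the buffer-well ratio, meaning a nonspecific response in receptor-free cells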;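 note: untransfected parental HEK293 lacking MrgX1 used as counterscreen for MrgX1 allosteric activators; fluorescence change taken during the second addition on a kinetic imager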
HEK293 Ca cntr2: counter-screen for MrgX1 activators: effect in parental HEK293 cells | AID 624115 | 4,000 compounds, 8.7% hits | Fluo-4 calcium fluorescence (FDSS); stronger effect = higher value | shares compounds with MrgX1 antagonist | fluorescence ratio F(max-min)/F0 at 10 µM;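 active = calcium fluorescence ratio at least three times the spread of buffer wells, meaning a non-specific response in parental cells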
Large screens that a line does not name were inactive (follow-up assays come after a bar, where shown).

Cc1c(CCOC(=O)C23CC4CC(CC(C)(C4)C2)C3)sc[n+]1CC(=O)c1ccccc1	none
Cc1nn(-c2ccccc2)c2[nH]c(=O)c(CNCc3ccc4c(c3)OCO4)cc12	none
C=CCNC(=S)Nc1ccc(OC)c(S(=O)(=O)N2CCOCC2)c1	MrgX1 allo act 8.7 | MrgX1 allo conf inactive | HEK293 Ca flux inactive | HEK293 Ca counter inactive | HEK293 Ca cntr2 inactive
COc1cccc(C(C(=O)NC(C)(C)C)N(CCc2ccccc2)C(=O)CCC(=O)Nc2cc(C)on2)c1OC (configuration not stated)	none
COc1ccc(NC(=O)c2csc3c2CCCCC3)c(OC)c1	MrgX1 allo act 19.5 | MrgX1 allo conf inactive | HEK293 Ca flux inactive | HEK293 Ca counter inactive | HEK293 Ca cntr2 inactive
O=C1CCC([N+](=O)[O-])C(c2ccc(C(F)(F)F)cc2)N1 (configuration not stated)	none
O=C(C1CCCN(S(=O)(=O)c2cccs2)C1)N1CCc2ccccc2C1 (configuration not stated)	MrgX1 allo act 9.63 | MrgX1 allo conf inactive | HEK293 Ca flux inactive | HEK293 Ca counter inactive | HEK293 Ca cntr2 inactive
O=C(CC1SCCNC1=O)Nc1ccc(F)c(Cl)c1 (configuration not stated)	MrgX1 allo act 9.91 | MrgX1 allo conf inactive | HEK293 Ca flux inactive | HEK293 Ca counter inactive | HEK293 Ca cntr2 inactive
COc1ccc(Cl)cc1S(=O)(=O)N1CCN(c2ccc(F)cc2)CC1	MrgX1 allo act 17 | MrgX1 allo conf inactive | HEK293 Ca flux inactive | HEK293 Ca counter inactive | HEK293 Ca cntr2 inactive
CN(C(=O)c1cnccn1)c1c(N)n(Cc2ccccc2)c(=O)[nH]c1=O	none
CCn1c2ccccc2c2cc(/C=N/n3cn[nH]c3=S)ccc21	none
Cc1ccc2nc(Cl)c(-c3ccccc3)cc2c1	MrgX1 allo act 8.3 | MrgX1 allo conf inactive | HEK293 Ca flux inactive | HEK293 Ca counter inactive | HEK293 Ca cntr2 inactive
Cc1ccc(C2=NOC(=O)/C2=C\c2ccccc2)cc1	none
Nc1nc(C23CC4CCC(CC(C4)C2)C3)cs1	MrgX1 allo act 7.1 | MrgX1 allo conf inactive | HEK293 Ca flux inactive | HEK293 Ca counter inactive | HEK293 Ca cntr2 inactive
COc1ccc(/C=C2\SC(=S)N(CCCC(=O)Nc3ccccc3C(=O)O)C2=O)cc1OC	MrgX1 allo act 21.9 | MrgX1 allo conf inactive | HEK293 Ca flux inactive | HEK293 Ca counter inactive | HEK293 Ca cntr2 52.6
COCCN1C(=O)C(=O)/C(=C(/O)c2ccc(S(=O)(=O)N3CCCCC3)cc2)C1c1ccc(OC)cc1 (configuration not stated)	none
Cc1cccc(N=Nc2c(N)n[nH]c2-c2ccc(Cl)cc2)c1	none
O=C(Nc1nccs1)C1C2/C=C\CCCCC21 (configuration not stated)	MrgX1 allo act 12 | MrgX1 allo conf inactive | HEK293 Ca flux inactive | HEK293 Ca counter inactive | HEK293 Ca cntr2 inactive
C/C(=N\NC(=O)COc1ccc(C)cc1Br)c1cc([N+](=O)[O-])cs1	none
O=C(Nc1ccc(Br)cn1)c1cccc2c1-c1ccccc1C2=O	none
CCc1cccc(NS(=O)(=O)c2ccc3c(c2)NC(=O)C(C)S3)c1 (configuration not stated)	MrgX1 allo act 15.5 | MrgX1 allo conf inactive | HEK293 Ca flux inactive | HEK293 Ca counter inactive | HEK293 Ca cntr2 inactive
O=C(NN1C(=O)/C(=C/c2ccc(O)c([N+](=O)[O-])c2)SC1=S)c1ccccc1Cl	none
CC1Sc2ccc(Cl)cc2-c2nc(N)ncc21 (configuration not stated)	MrgX1 allo act 11.3 | MrgX1 allo conf inactive | HEK293 Ca flux inactive | HEK293 Ca counter inactive | HEK293 Ca cntr2 inactive
C=C(C)CNC(=S)Nc1cccc(S(=O)(=O)NC2=NCCC2)c1	MrgX1 allo act 11.3 | MrgX1 allo conf inactive | HEK293 Ca flux inactive | HEK293 Ca counter inactive | HEK293 Ca cntr2 inactive
COc1ccc(/C=C/C(=O)NC2CCN(Cc3ccccc3)CC2)cc1OC	none
Cc1ccc(C(=O)Cc2cc3ccccc3oc2=O)c(C)c1	none
Cc1ccnc(NC(=O)c2ccc(Cl)s2)c1	MrgX1 allo act 8.5 | MrgX1 allo conf inactive | HEK293 Ca flux inactive | HEK293 Ca counter inactive | HEK293 Ca cntr2 inactive
